Screens as filed in PubChem BioAssay.
An excerpt weighted towards active compounds, which were near 1.8% of everything screened.
PPC-1+TRAIL kill = compounds killing PPC-1 cancer cells with TRAIL present, primary screen, TRAIL potentiator project, ATPLite luminescence, uHTS. PPC-1 cells + TRAIL, ATPLite viability luminescence. cell killing (% activity), % at 4 µM or 5 µM. actives 0.41% (n = 220,000);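 active = cell killing above 50% in the first pass at 4 µM, then a duplicate retest at 5 µM averaging 50% or more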
STAT3 inh-1 = IL-6 driven STAT3 reporter inhibitors, primary screen, U3A cells, luciferase, luminescence, MLSCN library; actives 0.89% (n = 190,000); IL-6 STAT3-luciferase reporter; host cell line lacks STAT1; inhibition, % at 5.5 µM;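 active = inhibition above the mean inhibition across all screened compounds plus 3 SD, cut at about 44% in these data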
C8 TRAIL sens = viability loss with TRAIL in NB7+C8 cells, primary screen, TRAIL sensitizer project, cell-based, ATPlite luminescence. inhibition (viability loss, TRAIL sensitization), % at 10 µM. actives 1% (n = 360,000). AID 624354, 2012;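 active = compounds causing at least 50% loss of cell viability in the single-dose screen, relative to plate controls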
STAT1 blocker = STAT1 signaling inhibitors, primary screen, cell-based, HTS, luciferase reporter; NIH 3T3 STAT1-luciferase reporter, IFN-gamma, luminescence; inhibition, % at 5.5 µM; actives 0.35% (n = 200,000);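 active = inhibition above a set limit, the mean inhibition across all tested compounds plus 3 SD, cut at about 34% in these data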
STAT3 activator = IL-6 driven STAT3 reporter potentiators, primary screen, U3A cells, luciferase, luminescence, MLSCN library. activation (% of control), % at 5.6 µM. actives 0.91% (n = 190,000). IL-6 STAT3-luciferase reporter; 100% = signal with IL-6 EC80 alone;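 active = activation above the screen-wide mean of compound activation plus 3 SD, cut at about 130% in these data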
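Test system: human U3A cells carrying STAT3-luciferase construct; control set: IL-6-only wells as 100% reference; timing: compound pre-incubation 1 h before IL-6, then 6 h stimulation at 37 °C; also added: IL-6 stimulus at 33 ng/mL final; evaluation: % activation versus median of IL-6-stimulated wells; detection: reporter luminescence signal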
STAT3 inh-2 = STAT3 reporter inhibitors, retest of hits, confirmation, U3A cells, luciferase, luminescence; actives 45% (n = 1,200); shares compounds with STAT3 inh-1; IL-6 STAT3 luciferase reporter; cell line lacks STAT1; inhibition, % at 5.7 µM;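 active = inhibition above the hit cutoff computed for the primary STAT3 screen, cut at about 44% in these data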
NFkB inh 2 = NF-kB reporter inhibitors in human cells, confirmation, counter-screen for STAT3 inhibitor project, cell-based, HEK293T, luciferase, TNF-alpha stimulus; inhibition, % at 5.7 µM; TNF-alpha induced; AID 1308, 2008; shares compounds with STAT3 inh-1; actives 36% (n = 1,200);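 active = inhibition above the mean of solvent-only control wells plus 3 SD, cutoff set per campaign, cut at about 13% in these data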
STAT1 inh 2 = STAT1 reporter inhibitors, IFN-gamma induced, confirmation, counter-screen for STAT3 inhibitor project, cell-based, NIH 3T3, luciferase luminescence | shares compounds with STAT3 inh-1 | NIH 3T3 STAT1-luciferase reporter | inhibition, % at 5.7 µM | actives 27% (n = 1,200);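 active = inhibition above the mean plus 3 SD of solvent-only control wells, limit set per screening run, cut at about 16% in these data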
Large screens that a line does not name were inactive (follow-up assays come after a bar, where shown).

Cc1cccn2c(=O)c3cc(C(=O)NCCC4=CCCCC4)n(C)c3nc12	none (no result: PPC-1+TRAIL kill, STAT3 inh-1, STAT1 blocker, STAT3 activator)
CCN(CC)S(=O)(=O)c1ccc(Oc2ccc(S(=O)(=O)N(CC)CC)cc2)cc1	STAT3 inh-1 78 | STAT3 inh-2 68 | NFkB inh 2 27 | STAT1 inh 2 26
O=C1N=C(N2C=CC(=C3C=CNC=C3)C=C2)/C(=C/N=NC(=O)c2ccccc2O)S1	none (no result: PPC-1+TRAIL kill, STAT3 inh-1, STAT1 blocker, STAT3 activator)
Cc1ccc2[nH]cc(C(=O)CN3CCC4(CC3)OCCO4)c2c1	none
COc1cccc(C2c3[nH]c4ccccc4c3CCN2C(=O)Cn2cncn2)c1OC (stereo not given)	none (no result: PPC-1+TRAIL kill)
COc1ccc(C(=O)Nc2cccc(C)c2)cc1	STAT3 inh-1 44 | STAT3 inh-2 inactive | NFkB inh 2 inactive | STAT1 inh 2 inactive
Cc1cccc(NC(=O)c2ccc(CN3CCN(Cc4ccccc4)CC3)cc2)c1	STAT3 inh-1 63 | STAT3 inh-2 62 | NFkB inh 2 14 | STAT1 inh 2 inactive
Cc1nc2ccccn2c1C(=O)NC1CCCc2ccccc21 (stereo not given)	STAT3 inh-1 53 | STAT3 inh-2 inactive | NFkB inh 2 inactive | STAT1 inh 2 inactive
Cc1cc(C(=O)CSc2nnc(N)s2)c(C)n1Cc1ccco1	STAT3 inh-1 46 | STAT3 inh-2 inactive | NFkB inh 2 inactive | STAT1 inh 2 inactive
Cc1nc2ccc(-c3nc4cc(N)ccc4o3)cc2[nH]1	STAT3 inh-1 55, C8 TRAIL sens 60 | STAT3 inh-2 inactive | NFkB inh 2 inactive | STAT1 inh 2 inactive
COc1ccc(NC(=O)C(C)N2c3cccc4cccc(c34)S2(=O)=O)cc1OC (stereo not given)	STAT3 inh-1 46 | STAT3 inh-2 inactive | NFkB inh 2 inactive | STAT1 inh 2 22
CS(=O)(=O)N1CCc2cc(S(=O)(=O)NCCNS(=O)(=O)c3ccc4c(c3)CCN4S(C)(=O)=O)ccc21	none
CC(C(=O)Nc1ccccn1)N1C(=O)C2C3C=CC(C3)C2C1=O (stereo not given)	none
CCc1c(C)nc2ncnn2c1NCCc1ccc(OC)cc1	STAT3 inh-1 66 | STAT3 inh-2 65 | NFkB inh 2 28 | STAT1 inh 2 26
CCOC(=O)c1cccc(NC(=O)CSc2nc3cccnc3n2C)c1	STAT3 inh-1 59 | STAT3 inh-2 inactive | NFkB inh 2 inactive | STAT1 inh 2 inactive
O=C(O)c1ccc2nc(-c3ccccc3)sc2c1	STAT3 inh-1 79, STAT1 blocker 36 | STAT3 inh-2 46 | NFkB inh 2 18 | STAT1 inh 2 inactive
Cc1c(C(=O)Nc2nc3ccccc3[nH]2)oc2ccc(Br)cc12	none
Cc1ccc(NS(=O)(=O)c2ccc3c(c2)OCCCO3)cc1S(=O)(=O)N1CCOCC1	none (no result: PPC-1+TRAIL kill, STAT3 inh-1, STAT1 blocker, STAT3 activator)
CCC(=O)Oc1ccc(-c2nc(-c3cccnc3)no2)cc1	STAT3 inh-1 46 | STAT3 inh-2 inactive | NFkB inh 2 inactive | STAT1 inh 2 inactive
CC(=O)c1cn(CC(=O)Nc2ccccc2C)c2ccccc12	STAT3 inh-1 44 | STAT3 inh-2 44 | NFkB inh 2 inactive | STAT1 inh 2 inactive
CS(=O)(=O)N1CCc2cc(S(=O)(=O)Nc3ccc4c(c3)OCCO4)ccc21	STAT3 inh-1 46 | STAT3 inh-2 inactive | NFkB inh 2 inactive | STAT1 inh 2 21
OC[C@@H]1CC[C@@H](Cc2ccc(-c3ccccc3)cc2)O1	none (no result: PPC-1+TRAIL kill, STAT3 inh-1, STAT1 blocker, STAT3 activator)
COC(=O)c1sccc1NC(=O)c1cccs1	none (no result: STAT3 inh-1, STAT1 blocker, STAT3 activator)
CN(C)C(=O)CSc1cnc2ccccc2n1	none
Cc1cnc(NC(=O)C2COc3ccccc3O2)s1 (stereo not given)	STAT3 inh-1 71 | STAT3 inh-2 inactive | NFkB inh 2 inactive | STAT1 inh 2 inactive
COc1ccc(C2SCC(=O)N2CCc2ccc(OC)c(OC)c2)cc1 (stereo not given)	STAT3 inh-1 45 (no result: PPC-1+TRAIL kill) | STAT3 inh-2 43 | NFkB inh 2 15 | STAT1 inh 2 16
Cc1cccc(-c2nc3cc(NC(=O)C4CCCO4)ccc3o2)c1 (stereo not given)	PPC-1+TRAIL kill 56, STAT3 inh-1 72, C8 TRAIL sens 63 | STAT3 inh-2 46 | NFkB inh 2 inactive | STAT1 inh 2 inactive
CCC(=O)Nc1ccc2oc(-c3cccc(C)c3)nc2c1	STAT3 inh-1 64, C8 TRAIL sens 60 | STAT3 inh-2 inactive | NFkB inh 2 inactive | STAT1 inh 2 inactive
CC1(C)CC2(C)OC2C2(C1)N=NC(=Nc1ccccc1)O2 (stereo not given)	none (no result: PPC-1+TRAIL kill, STAT3 inh-1, STAT1 blocker, STAT3 activator)
Cc1csc(NC(=O)C2COc3ccccc3O2)n1 (stereo not given)	STAT3 inh-1 57 | STAT3 inh-2 inactive | NFkB inh 2 inactive | STAT1 inh 2 inactive
CCCCCCn1ccc(=N)cc1	STAT3 inh-1 70 | STAT3 inh-2 56 | NFkB inh 2 18 | STAT1 inh 2 inactive
c1ccc(CC2CCN(c3ncnc4sccc34)CC2)cc1	STAT3 inh-1 83 | STAT3 inh-2 79 | NFkB inh 2 inactive | STAT1 inh 2 inactive
COC(=O)C1CCN(C(=O)c2cc(-c3ccco3)nc3ccccc23)CC1	none (no result: PPC-1+TRAIL kill, STAT3 inh-1, STAT1 blocker, STAT3 activator)
Cc1cccc(N2C(=O)c3ccc(Br)cc3C2=O)n1	none (no result: PPC-1+TRAIL kill, STAT3 inh-1, STAT1 blocker, STAT3 activator)
O=C(O)[C@@H]1CCCC[C@@H]1C(=O)N1CCc2ccccc2C1CN1C(=O)c2ccccc2C1=O (stereo not given in full)	STAT3 inh-1 59 | STAT3 inh-2 53 | NFkB inh 2 19 | STAT1 inh 2 23
Cc1nc2ccc3nc(NC(=O)C4COc5ccccc5O4)sc3c2s1 (stereo not given)	none
Cc1ccc(/C=C(\C#N)C(=O)NCC2CCCO2)o1 (stereo not given)	none
COc1cc2c(cc1OC)C(C1C(=O)CCCC1=O)N(C(=O)CCl)CC2 (stereo not given)	none
CC(C)[C@H](NC(=O)c1ccc(Cl)cc1Cl)C(=O)OCc1nc2ccsc2c(=O)[nH]1	none (no result: PPC-1+TRAIL kill, STAT3 inh-1, STAT1 blocker, STAT3 activator)
O=C(NCCc1ccccc1)c1ccc2nccnc2c1	STAT3 inh-1 54 (no result: PPC-1+TRAIL kill) | STAT3 inh-2 inactive | NFkB inh 2 inactive | STAT1 inh 2 inactive
